Activity and IC50 data for 1 molecule are collected here from ChEMBL document CHEMBL4251567 (Eur J Med Chem, 2018).

The target in assay [1] is T1, Histone deacetylase (Homo sapiens) (UniProt Q13547+O15379+Q9UBN7+Q92769+Q9UQL6+Q8WUI4+Q9BY41+Q96DB2+P56524+Q9UKV0+Q969S8). Put plainly: Inhibition of HDAC in human HeLa-S3 cell lysates assessed as residual activity at 2.5 x 10^-5 M preincubated for 15 mins followed by HDAC-Glo substrate addition measured after 35 mins by […] relative to control. It counts as protein assay.

The target in assay [2] is Histone deacetylase 1 (Homo sapiens) (UniProt Q13547). Put plainly: Inhibition of HDAC1 in human HeLa-S3 cell lysates assessed as remaining activity at 2.4 x 10^-5 M preincubated for 15 mins followed by HDAC-Glo substrate addition measured after 30 to 40 mins by […] relative to control. In a few lines: (§1)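 HDAC1 was captured from HeLa-S3 lysate (100 μg/mL) onto wells precoated with anti-HDAC1 antibody (10 μg/mL, carbonate buffer pH 9.4) and milk-blocked, 1 h at 4 °C, then washed. Inhibitor in DMSO was added in HDAC-Glo buffer for 15 min at room temperature. HDAC-Glo reagent was added and luminescence read after 30-40 min. Concentrations are final. No-antibody background subtracted; % of DMSO control.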

For assay [3], the target named is Histone deacetylase 2 (Homo sapiens) (UniProt Q92769). Kind of assay: Inhibition of HDAC2 in human HeLa-S3 cell lysates assessed as remaining activity at 4.8 x 10^-5 M preincubated for 15 mins followed by HDAC-Glo substrate addition measured after 30 to 40 mins by […] relative to control. An outline of the steps:
(§2)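 Same antibody-capture format as the other class I isoforms. HeLa-S3 lysate added at 100 μg/mL for HDAC1 and HDAC2, 1 h at 4 °C, then washed. Inhibitor in DMSO preincubated 15 min at RT; HDAC-Glo reagent added and luminescence read after 30-40 min. Concentrations are final. Signal corrected against a well without antibody; activity expressed as % of DMSO control.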

The target in assay [4] is Histone deacetylase 1 (Homo sapiens) (UniProt Q13547). Kind of assay: Inhibition of HDAC1 in human HeLa-S3 cell lysates assessed as remaining activity at 4.8 x 10^-5 M preincubated for 15 mins followed by HDAC-Glo substrate addition measured after 30 to 40 mins by […] relative to control. An outline of the steps:
as §1

The target in assay [5] is T2, Histone deacetylase 8 (Homo sapiens) (UniProt Q9BY41).
T2 sequence (whole entry): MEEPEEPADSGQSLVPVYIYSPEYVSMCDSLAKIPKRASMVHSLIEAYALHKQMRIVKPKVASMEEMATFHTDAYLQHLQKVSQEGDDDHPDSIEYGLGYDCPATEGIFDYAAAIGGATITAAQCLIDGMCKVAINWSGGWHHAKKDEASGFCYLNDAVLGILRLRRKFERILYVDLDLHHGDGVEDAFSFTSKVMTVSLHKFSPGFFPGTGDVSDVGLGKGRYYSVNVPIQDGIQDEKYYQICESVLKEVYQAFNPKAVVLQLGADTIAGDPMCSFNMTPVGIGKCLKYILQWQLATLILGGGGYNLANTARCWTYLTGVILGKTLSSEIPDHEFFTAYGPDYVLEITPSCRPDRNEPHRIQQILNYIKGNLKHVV
Kind of assay: Inhibition of human recombinant full-length C-terminal His-tagged HDAC8 expressed in baculovirus infected Sf9 insect cell assessed as remaining activity at 4 x 10^-7 M preincubated for 15 mins followed by HDAC-Glo substrate addition measured after 30 mins by fluorimetric method rel;ative to control. An outline of the steps:
(§3)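 Recombinant HDAC8 (75 ng) preincubated 15 min at RT with inhibitor in DMSO in HDAC-Glo buffer. HDAC-Glo reagent added and luminescence read 30 min later. Background taken from a reaction without enzyme; activity as % of DMSO control.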

Assay [6] has as its target Histone deacetylase 3 (Homo sapiens) (UniProt O15379). Kind of assay: Inhibition of HDAC3 in human HeLa-S3 cell lysates assessed as remaining activity at 6 x 10^-6 M preincubated for 15 mins followed by HDAC-Glo substrate addition measured after 30 to 40 mins by […] relative to control. In a few lines:
(§4)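 Antibody-capture (ELISA-type) assay: HDAC antibody coated in carbonate/bicarbonate buffer pH 9.4, wells blocked with 5% milk in TBST. HeLa-S3 lysate added at 1 mg/mL for HDAC3, 1 h at 4 °C, then washed. Inhibitor in DMSO preincubated 15 min at RT in HDAC-Glo buffer. HDAC-Glo reagent added, luminescence read after 30-40 min. Concentrations are final. Background = no-antibody well; activity given as % of DMSO control.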

In assay [7] the target is Histone deacetylase 2 (Homo sapiens) (UniProt Q92769). Kind of assay: Inhibition of HDAC2 in human HeLa-S3 cell lysates assessed as remaining activity at 6 x 10^-6 M preincubated for 15 mins followed by HDAC-Glo substrate addition measured after 30 to 40 mins by […] relative to control. An outline of the steps: as §2
Assay [8] deals with T2, Histone deacetylase 8 (Homo sapiens). Put plainly: Inhibition of human recombinant full-length C-terminal His-tagged HDAC8 expressed in baculovirus infected Sf9 insect cell assessed as remaining activity at 8 x 10^-7 M preincubated for 15 mins followed by HDAC-Glo substrate addition measured after 30 mins by fluorimetric method rel;ative to control. An outline of the steps:
as §3

For assay [9], the target named is T1, Histone deacetylase (Homo sapiens). Kind of assay: Inhibition of HDAC in human HeLa-S3 cell lysates assessed as residual activity at 1 x 10^-4 M preincubated for 15 mins followed by HDAC-Glo substrate addition measured after 35 mins by […] relative to control. The assay is classed as protein assay.
Assay [10] concerns the target Histone deacetylase 1 (Homo sapiens) (UniProt Q13547). Put plainly: Inhibition of HDAC1 in human HeLa-S3 cell lysates assessed as remaining activity at 1.2 x 10^-5 M preincubated for 15 mins followed by HDAC-Glo substrate addition measured after 30 to 40 mins by […] relative to control. An outline of the steps: as §1
Assay [11] addresses Histone deacetylase 2 (Homo sapiens) (UniProt Q92769). Put plainly: Inhibition of HDAC2 in human HeLa-S3 cell lysates assessed as remaining activity at 1.2 x 10^-5 M preincubated for 15 mins followed by HDAC-Glo substrate addition measured after 30 to 40 mins by […] relative to control. An outline of the steps:
as §2

The target of assay [12] is Histone deacetylase 1 (Homo sapiens) (UniProt Q13547). Kind of assay: Inhibition of HDAC1 in human HeLa-S3 cell lysates assessed as remaining activity at 6 x 10^-6 M preincubated for 15 mins followed by HDAC-Glo substrate addition measured after 30 to 40 mins by […] relative to control. In a few lines: as §1
Assay [13] deals with Histone deacetylase 3 (Homo sapiens) (UniProt O15379). Kind of assay: Inhibition of HDAC3 in human HeLa-S3 cell lysates assessed as remaining activity at 2.4 x 10^-5 M preincubated for 15 mins followed by HDAC-Glo substrate addition measured after 30 to 40 mins by […] relative to control. In a few lines:
as §4

The target of assay [14] is Histone deacetylase 2 (Homo sapiens) (UniProt Q92769). Kind of assay: Inhibition of HDAC2 in human HeLa-S3 cell lysates assessed as remaining activity at 2.4 x 10^-5 M preincubated for 15 mins followed by HDAC-Glo substrate addition measured after 30 to 40 mins by fluorimetric method relative to control. In a few lines:
as §2

Assay [15] addresses T1, Histone deacetylase (Homo sapiens). Put plainly: Inhibition of HDAC in human HeLa-S3 cell lysates assessed as residual activity at 1.25 x 10^-5 M preincubated for 15 mins followed by HDAC-Glo substrate addition measured after 35 mins by […] relative to control. It counts as protein assay.
The target of assay [16] is Histone deacetylase 3 (Homo sapiens) (UniProt O15379). Put plainly: Inhibition of HDAC3 in human HeLa-S3 cell lysates assessed as remaining activity at 4.8 x 10^-5 M preincubated for 15 mins followed by HDAC-Glo substrate addition measured after 30 to 40 mins by […] relative to control. In a few lines: as §4
Assay [17] deals with Histone deacetylase 1 (Homo sapiens) (UniProt Q13547). Put plainly: Inhibition of HDAC1 in human HeLa-S3 cell lysates assessed as remaining activity at 3 x 10^-6 M preincubated for 15 mins followed by HDAC-Glo substrate addition […] relative to control.
A further assay deals with Histone deacetylase. Kind of assay: Inhibition of HDAC in human HeLa-S3 cell lysates preincubated for 15 mins followed by HDAC-Glo substrate addition measured after 35 mins by fluorimetric method. The assay is classed as protein assay.
For assay [18], the target named is Histone deacetylase 3 (Homo sapiens) (UniProt O15379). Put plainly: Inhibition of HDAC3 in human HeLa-S3 cell lysates assessed as remaining activity at 3 x 10^-6 M preincubated for 15 mins followed by HDAC-Glo substrate addition measured after 30 to 40 mins by fluorimetric method relative to control. In a few lines:
as §4

Assay [19] shares this target. Put plainly: Inhibition of HDAC3 in human HeLa-S3 cell lysates assessed as remaining activity at 1.2 x 10^-5 M preincubated for 15 mins followed by HDAC-Glo substrate addition measured after 30 to 40 mins by […] relative to control. In a few lines:
as §4

Assay [20] concerns the target Histone deacetylase 2 (Homo sapiens) (UniProt Q92769). Put plainly: Inhibition of HDAC2 in human HeLa-S3 cell lysates assessed as remaining activity at 3 x 10^-6 M preincubated for 15 mins followed by HDAC-Glo substrate addition measured after 30 to 40 mins by fluorimetric method relative to control. An outline of the steps:
as §2

Assay [21] has as its target T1, Histone deacetylase (Homo sapiens). Put plainly: Inhibition of HDAC in human HeLa-S3 cell lysates assessed as residual activity at 2 x 10^-4 M preincubated for 15 mins followed by HDAC-Glo substrate addition measured after 35 mins by fluorimetric method relative to control. The assay is classed as protein assay. An outline of the steps:
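Lysate (1 μg total protein) in HDAC-Glo buffer was preincubated with inhibitor in DMSO for 15 min at room temperature. HDAC-Glo substrate/developer reagent was added and luminescence read after 35 min. Concentrations are final. Signal corrected for a no-lysate blank; % of DMSO control.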

Chain of Histone deacetylase 2 (Homo sapiens) (Q92769 whole entry, canonical isoform): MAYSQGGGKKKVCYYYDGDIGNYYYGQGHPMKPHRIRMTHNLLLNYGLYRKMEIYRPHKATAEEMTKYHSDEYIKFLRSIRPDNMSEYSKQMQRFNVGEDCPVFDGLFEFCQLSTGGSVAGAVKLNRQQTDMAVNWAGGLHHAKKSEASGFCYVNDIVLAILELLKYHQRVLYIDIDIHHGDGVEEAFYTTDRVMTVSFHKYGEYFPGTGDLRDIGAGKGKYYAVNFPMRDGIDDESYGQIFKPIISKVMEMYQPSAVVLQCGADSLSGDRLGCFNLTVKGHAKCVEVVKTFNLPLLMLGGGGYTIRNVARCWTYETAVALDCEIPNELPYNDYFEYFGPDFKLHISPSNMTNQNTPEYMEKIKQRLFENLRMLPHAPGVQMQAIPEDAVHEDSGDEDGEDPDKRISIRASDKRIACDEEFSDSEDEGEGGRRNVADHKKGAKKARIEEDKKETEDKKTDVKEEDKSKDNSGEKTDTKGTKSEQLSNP
Chain of Histone deacetylase 1 (Homo sapiens) (Q13547 whole entry): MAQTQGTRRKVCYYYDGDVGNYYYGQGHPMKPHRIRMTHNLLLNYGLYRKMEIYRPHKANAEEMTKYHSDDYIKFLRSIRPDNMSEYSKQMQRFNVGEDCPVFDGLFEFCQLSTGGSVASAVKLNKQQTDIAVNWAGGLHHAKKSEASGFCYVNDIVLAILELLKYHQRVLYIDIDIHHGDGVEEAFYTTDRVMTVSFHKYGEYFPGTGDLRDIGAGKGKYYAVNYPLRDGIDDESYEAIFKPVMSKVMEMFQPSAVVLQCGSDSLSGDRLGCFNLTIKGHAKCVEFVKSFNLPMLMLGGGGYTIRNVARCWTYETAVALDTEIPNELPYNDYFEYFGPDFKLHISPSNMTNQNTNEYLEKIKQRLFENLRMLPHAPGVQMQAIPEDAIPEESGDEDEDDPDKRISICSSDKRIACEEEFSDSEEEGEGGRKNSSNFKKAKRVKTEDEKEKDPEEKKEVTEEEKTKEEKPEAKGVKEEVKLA
Chain of Histone deacetylase 3 (Homo sapiens) (O15379 whole entry): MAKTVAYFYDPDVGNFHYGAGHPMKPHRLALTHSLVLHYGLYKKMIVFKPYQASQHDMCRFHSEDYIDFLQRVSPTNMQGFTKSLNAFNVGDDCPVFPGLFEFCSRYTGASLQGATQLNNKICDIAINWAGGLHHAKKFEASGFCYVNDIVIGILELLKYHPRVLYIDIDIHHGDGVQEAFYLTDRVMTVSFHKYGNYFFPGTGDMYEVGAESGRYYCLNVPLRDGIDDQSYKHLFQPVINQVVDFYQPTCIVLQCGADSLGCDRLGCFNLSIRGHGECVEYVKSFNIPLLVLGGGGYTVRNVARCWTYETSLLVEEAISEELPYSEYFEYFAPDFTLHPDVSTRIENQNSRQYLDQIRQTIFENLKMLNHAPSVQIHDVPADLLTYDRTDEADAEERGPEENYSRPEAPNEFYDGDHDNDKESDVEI

Turning to `O=C(CCC(CCCC(=O)Nc1ccccc1)c1ccccc1)NO` (configuration not stated), the Activity in assay [1] came out at 88%; in assay [2] it was 34%; in assay [3], 22%; in assay [4], 19%; in assay [5], 48%; in assay [6] it was 74%. Moreover, the Activity in [7] came to 68%; in [8], 29%; in assay [9] it was 32%; in [10] it was 53%; in [11], 53%; in assay [12], 63%. For the same molecule, the Activity in assay [13] came out at 53%; in assay [14], 33%; in assay [15] it was 104%; in assay [16], 30%; in assay [17], 74%; in assay [18] it was 88%. Further, the Activity was determined as 64% in assay [19], 72% in assay [20] and 15% in [21]. Besides, at Histone deacetylase, the IC50 (usually the concentration needed to halve the response being measured) was found to be 65 µM.
